Data reported in PMC6771261 (Journal of natural products, 2019).

Experiments:
[1] = test system: HRECs; experiment: Matrigel based tube formation assay; assay type: cell-based, human; settings: HRECs on Matrigel, 8 hours, different concentrations
In short: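 HRECs (passage 5–8) in EGM-2 were seeded at 15,000 cells per well onto Matrigel-coated wells, with DMSO vehicle or a range of test compound concentrations. A known antiangiogenic homoisoflavonoid served as positive control. After 8 h, wells were imaged and tube length was quantified by image analysis. Mean ± SEM, n=3–6 wells, duplicate experiments; one-way ANOVA with Dunnett's post hoc test vs DMSO.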

[2] = test system: 92–1 uveal melanoma cells; settings: read-out: GI50 (92–1); as reported; cited from earlier work
[3] = test system: HUVECs (human umbilical vein endothelial cells); settings: read-out: GI50 (HUVEC); as reported; cited from earlier work
[4] = test system: Y79 retinoblastoma cells; settings: read-out: GI50 (Y79); as reported; cited from earlier work
[5] = test system: HRECs (human retinal microvascular endothelial cells); settings: read-out: GI50 (HREC); as reported; cited from earlier work

Structure (SMILES): COc1ccc(C[C@@H]2COc3cc(OC)c(OC)c(OC)c3C2=O)cc1O [Compound 45, 5,6,7-trimethoxy-3(R)-(3ʹhydroxy-4ʹ-methoxybenzyl)-4-chromanone]
- ability of HRECs to form tubes (tubule length compared to DMSO control) [1]: effective

Structure (SMILES): COc1ccc(/C=C2\COc3cc(OC)c(OC)c(O)c3C2=O)cc1O [Compound 48, (E)-5-hydroxy-6,7-trimethoxy-3-(3ʹhydroxy-4ʹ-methoxybenzylidene)-4-chromanone]
- ability of HRECs to form tubes (tubule length compared to DMSO control) [1]: effective

Structure (SMILES): CCOc1ccc(C(=O)/C=C/c2ccc(OC)c(OC)c2)c(O)c1C [Compound 50, (E)-3-(3,4-dimethoxylphenyl)-1-(4-ethoxy-2-hydroxy-3-methyl-phenyl)prop-2-en-1-one]
- ability of HRECs to form tubes (tubule length compared to DMSO control) [1]: effective

Structure (SMILES): COc1ccc(CC2COc3cc(O)c(OC)c(O)c3C2=O)cc1O (stereo not shown) [cremastranone]
- GI50 [2]: 48 µM
- GI50 [3]: 0.38 µM
- GI50 [4]: 9.8 µM
- GI50 [5]: 0.22 µM
